The record followed here is ChEMBL document CHEMBL4334552, “Discovery of BMS-986260, a Potent, Selective, and Orally Bioavailable TGFβR1 Inhibitor as an Immuno-oncology Agent” (ACS Med Chem Lett, 2020).

The term pIC50 denotes the negative decadic logarithm of the IC50, by convention in mol/L. One may read the bioavailability as the share of a dose that reaches the circulation, judged against a reference dose that is usually intravenous. Lower therefore signals poor availability. A word on the Cmax: it is the highest concentration seen after dosing. The AUC is the area under the concentration-time curve, a measure of exposure. Read a high AUC as more exposure. Usually fraction unbound stands for free concentration divided by total concentration. By pKi is commonly meant the Ki on a negative log10 scale, so that one unit is a factor of ten. For orientation: half-life means the time in which the quantity being followed falls by half.

Each structure is given as a SMILES string. pIC50, pKi: −log10 of the molar value. The source made the active and inactive calls. The calls are words filed in the database; no cut-off is given here. Bounds are passed on as bounds.

Series [1] is described as follows: Volume of distribution at steady state in Sprague Dawley rat at 5 mg/kg, iv. Format: ADME, organism-based. Particulars: in vivo, read-out: Vdss. The method in brief: (§1)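 Male Sprague–Dawley rats (n = 3) received a PEG400 solution iv at 5 mg/kg and po at 10 mg/kg.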
Series [2] concerns MC-38. Description: Antitumour activity against mouse MC38 cells allografted in C57Bl/6 mouse assessed as reduction in tumour growth at 3.75 to 15 mg/kg, po qd for 28 days cotreated with anti-PD1 at 10 mg/kg, ip every 4 days for 3 doses by digital caliper analysis. The class given is functional, organism-based. The method in brief:
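C57/BL6 mice received 0.1 mL of MC38 cells (1 × 10^7 cells/mL) subcutaneously in the right flank. Mice were randomized at about 100 mm3, typically day 5. Oral dosing was once daily for 28 days at 3.75, 7.5 or 15 mg/kg. Anti-PD-1 was given at 10 mg/kg IP every 4 days for three doses. Isotype IgG1 MOPC-21 served as control on the same schedule.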

Series [3] is described as follows: Cardiovascular toxicity in dog at 5 mg/kg, po dosed every 3 days on and 4 days off treatment regime for 1 month. Format: organism-based, Canis lupus familiaris. The settings on record: in vivo.
The subject of series [4] is MC-38. In words: Antitumour activity against mouse MC38 cells allografted in C57Bl/6 mouse assessed as reduction in tumour growth at 3.75 mg/kg, po dosed every 3 days on and 4 days off treatment regime and cotreated with anti-PD1 at 10 mg/kg, ip every 4 days for 3 doses by digital caliper analysis. Format: functional, organism-based. The method in brief: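 MC38 cells (0.1 mL at 1 × 10^7 cells/mL) were implanted subcutaneously in the right flank of C57/BL6 mice. Randomization was at about 100 mm3, typically day 5. Oral dosing ran 3 days on, 4 days off, over 28 days. Anti-PD-1 was given at 10 mg/kg IP every 4 days for three doses, with isotype MOPC-21 IgG1 as control on the same schedule.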

The target in a further series is Cytochrome P450 2C9 (Homo sapiens, UniProt P11712). Description: Inhibition of recombinant CYP2C9 (unknown origin). The class given is ADME.
Chain of Cytochrome P450 2C9 (P11712 whole entry): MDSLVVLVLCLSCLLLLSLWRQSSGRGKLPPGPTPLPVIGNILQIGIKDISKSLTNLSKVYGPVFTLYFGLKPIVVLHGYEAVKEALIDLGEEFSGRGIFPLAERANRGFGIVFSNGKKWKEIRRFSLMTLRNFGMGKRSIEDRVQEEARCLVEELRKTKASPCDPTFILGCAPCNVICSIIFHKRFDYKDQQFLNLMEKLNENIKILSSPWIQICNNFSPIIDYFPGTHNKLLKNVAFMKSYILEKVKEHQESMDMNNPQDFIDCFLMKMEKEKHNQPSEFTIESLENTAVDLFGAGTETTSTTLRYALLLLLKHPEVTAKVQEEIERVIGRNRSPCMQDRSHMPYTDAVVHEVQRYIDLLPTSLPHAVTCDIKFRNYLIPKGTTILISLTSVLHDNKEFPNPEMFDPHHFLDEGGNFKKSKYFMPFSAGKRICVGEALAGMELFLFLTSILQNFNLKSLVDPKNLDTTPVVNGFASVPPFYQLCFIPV
A short description of series [5]: Oral bioavailability in Sprague Dawley rat at 10 mg/kg. The class given is ADME, organism-based. Particulars: in vivo. Put shortly: as §1
Series [6] can be described thus: Cmax in Beagle dog at 5 mg/kg, po. Format: ADME, organism-based, Canis lupus familiaris. The arrangement: dose 5 mg/kg, route oral. The settings on record: in vivo. The method in brief:
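Male Beagle dogs, n = 2, pretreated with pentagastrin. The po dose of 5 mg/kg was in 5% ethanol, 45% PEG400 and 50% 25 mM acetate buffer pH 4.0. The iv dose of 1 mg/kg was in 5:45:50 EtOH/PEG400/saline at 1 mL/kg.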

A short description of series [7]: Total AUC in Balb/C mouse at 10 mg/kg, po. Details: dose 10 mg/kg, route oral, time AUCmax. The class given is ADME, organism-based. The settings on record: in vivo. Put shortly:
(§2)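 Male Balb/C mice (n = 3) dosed iv at 5 mg/kg and po at 10 mg/kg. Vehicle was 70% 25 mM acetate buffer pH 4.0, 5% ethanol and 25% PEG 400.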

A short description of series [8]: Protein binding in mouse serum assessed as unbound fraction. Format: ADME, cell-free.
The target of series [9] is T1, TGF-beta receptor type-1 (Homo sapiens, UniProt P36897).
T1 sequence (P36897 whole entry): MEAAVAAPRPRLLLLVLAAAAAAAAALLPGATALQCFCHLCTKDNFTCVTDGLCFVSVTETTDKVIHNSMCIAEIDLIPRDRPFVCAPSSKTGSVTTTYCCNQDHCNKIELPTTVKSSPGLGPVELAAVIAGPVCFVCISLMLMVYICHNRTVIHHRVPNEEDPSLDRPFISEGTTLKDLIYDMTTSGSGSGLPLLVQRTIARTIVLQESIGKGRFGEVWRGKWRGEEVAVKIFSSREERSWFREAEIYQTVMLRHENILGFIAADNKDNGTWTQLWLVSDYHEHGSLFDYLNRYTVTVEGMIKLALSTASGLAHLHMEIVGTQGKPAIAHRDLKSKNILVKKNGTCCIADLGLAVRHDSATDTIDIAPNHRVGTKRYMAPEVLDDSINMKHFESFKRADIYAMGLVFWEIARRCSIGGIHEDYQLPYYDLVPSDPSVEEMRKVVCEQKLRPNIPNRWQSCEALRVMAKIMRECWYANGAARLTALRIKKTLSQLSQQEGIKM
Description: Inhibition of TGFBR1 in human biochemical assay assessed as apparent inhibition constant. Particulars: read-out: Ki(app).

Series [10] in a line: Half life in mouse liver microsomes in presence of UGT/UDPGA. The class given is ADME, Microsome.
The target in series [11] is T1, TGF-beta receptor type-1. In words: Inhibition of TGFBR1 in TGFbeta-stimulated human NHLF cells assessed as reduction in SMAD2 nuclear translocation.
The target of series [12] is T1, TGF-beta receptor type-1. In words: Inhibition of TGFbetaR1 in anti-CD3/anti-CD28/IL-2/TGFbeta -stimulated human Treg cells assessed as downregulation of FOXP3 expression incubated for 5 days by flow cytometry analysis.
Series [13] is described as follows: Volume of distribution at steady state in Balb/C mouse at 5 mg/kg, iv. The class given is ADME, organism-based. Particulars: in vivo, read-out: Vdss. Put shortly: as §2
A short description of series [14]: Metabolic stability of compound in mouse liver microsomes assessed as compound remaining. Format: ADME, Microsome.
Series [15] concerns the target T2, TGF-beta receptor type-1 (Mus musculus, UniProt Q64729).
T2 sequence (Q64729 whole entry): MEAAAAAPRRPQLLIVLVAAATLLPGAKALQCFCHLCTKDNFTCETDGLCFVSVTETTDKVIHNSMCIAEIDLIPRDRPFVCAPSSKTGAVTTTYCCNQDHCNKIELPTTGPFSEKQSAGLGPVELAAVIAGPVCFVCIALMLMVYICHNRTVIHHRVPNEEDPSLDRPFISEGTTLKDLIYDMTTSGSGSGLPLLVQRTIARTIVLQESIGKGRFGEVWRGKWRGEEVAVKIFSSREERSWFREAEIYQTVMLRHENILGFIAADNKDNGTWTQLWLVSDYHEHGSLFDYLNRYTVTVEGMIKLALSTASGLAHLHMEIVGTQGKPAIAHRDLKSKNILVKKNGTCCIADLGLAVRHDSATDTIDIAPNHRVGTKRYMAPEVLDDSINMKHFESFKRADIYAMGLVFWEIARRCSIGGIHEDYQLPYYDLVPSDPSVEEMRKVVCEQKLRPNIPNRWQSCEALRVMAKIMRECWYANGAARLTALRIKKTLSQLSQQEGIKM
In words: Inhibition of TGFbetaR1 in TGFbeta-stimulated mouse NIH3T3 cells assessed as reduction in SMAD3 phosphorylation. The class given is cell-based.

The nature of series [16]: Half life in mouse hepatocytes. Format: ADME, cell-based, Hepatocyte.

For the compound `N#Cc1cnc2ccc(-c3c(-c4ccc(F)c(Cl)c4)ncn3CCO)nn12`, the Vd was 2.4 L/kg in [1] and 4.5 L/kg in series [13]. Further, the inhibition entry in the series with MC-38 [2] and with MC-38 [4] was “Active” in each case. Further, the Activity entry in series [3] is recorded as “Non-Toxic”. For the same compound, the negative-log IC50 (pIC50) was below 4.70 at Cytochrome P450 2C9, 6.72 at TGF-beta receptor type-1 [11], 6.64 at TGF-beta receptor type-1 [12] and 7.30 at TGF-beta receptor type-1 [15]. Further, the bioavailability in series [5] is above 100%. This compound also had a Cmax in series [6] of 11.2 µM. The compound further displayed an AUC in [7] of 80.5 µM·h. Also, the fraction unbound in [8] was 0.12. Besides, on TGF-beta receptor type-1 [9], the pKi is 9.10. Also, the half-life in series [10] was above 2 h; in series [16], 1.27 h. The Stability in [14] stood at 81%.
